Assay results published in ChEMBL document CHEMBL1141070, “Synthesis and biological activity of flurbiprofen analogues as selective inhibitors of beta-amyloid(1)(-)(42) secretion” (J Med Chem, 2005).

Experiments:
[1] = biological target: T1, Amyloid-beta precursor protein (Homo sapiens, UniProt P05067); assay: Inhibitory concentration against beta-amyloid-42 (Abeta42) secretion was evaluated in human neuroglioma cells (H4-APP695NL); type: functional, cell-based
Procedure, shortened: (§1)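 H4-APP695NL human neuroglioma cells (APP695 Swedish K595N/M596L) seeded at 2 × 10^5/well and grown 24 h to confluence. Increasing compound concentrations added overnight; DMSO 1% as vehicle. Supernatant Aβ42 or Aβ40 measured by electrochemiluminescence immunoassay: biotinylated 4G8 plus C-terminus-specific rabbit antibodies, captured on streptavidin beads.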
Target sequence in this assay (P05067 18-770 limits assumed): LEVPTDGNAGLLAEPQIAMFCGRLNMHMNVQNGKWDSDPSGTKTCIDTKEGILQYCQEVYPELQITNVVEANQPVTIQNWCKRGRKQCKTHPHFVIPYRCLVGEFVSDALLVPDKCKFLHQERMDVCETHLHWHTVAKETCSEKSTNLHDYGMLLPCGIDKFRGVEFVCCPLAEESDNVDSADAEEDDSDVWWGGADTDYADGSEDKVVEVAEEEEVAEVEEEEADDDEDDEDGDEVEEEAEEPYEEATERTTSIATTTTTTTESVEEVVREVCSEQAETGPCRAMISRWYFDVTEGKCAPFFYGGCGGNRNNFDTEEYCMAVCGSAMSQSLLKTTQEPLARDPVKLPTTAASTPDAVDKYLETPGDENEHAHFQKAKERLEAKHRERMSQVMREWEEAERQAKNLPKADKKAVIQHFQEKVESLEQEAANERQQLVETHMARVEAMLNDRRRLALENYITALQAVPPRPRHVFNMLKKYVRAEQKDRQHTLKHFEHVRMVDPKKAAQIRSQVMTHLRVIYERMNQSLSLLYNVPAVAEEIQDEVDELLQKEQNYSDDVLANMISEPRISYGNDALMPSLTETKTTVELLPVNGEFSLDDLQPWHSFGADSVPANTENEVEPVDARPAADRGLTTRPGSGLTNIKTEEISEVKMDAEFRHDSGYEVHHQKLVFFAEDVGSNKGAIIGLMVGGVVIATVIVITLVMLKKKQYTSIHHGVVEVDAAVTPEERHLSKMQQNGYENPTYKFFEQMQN

[2] = Intestinal drug absorption was estimated in vitro using human colon adenocarcinoma (Caco-2) cell monolayers; type: ADME
Procedure, shortened: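 Caco-2 monolayers on polycarbonate Transwell inserts, 2 h at 37 °C. Apical and basolateral solutions analysed by LC-MS/MS (SRM). Papp = Cb·Vb/(C0·A·t).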

[3] = biological target: T1, Amyloid-beta precursor protein; assay: Concentration required to inhibit A beta 40 peptide; procedure, shortened: as §1
Target sequence in this assay (P05067 whole entry): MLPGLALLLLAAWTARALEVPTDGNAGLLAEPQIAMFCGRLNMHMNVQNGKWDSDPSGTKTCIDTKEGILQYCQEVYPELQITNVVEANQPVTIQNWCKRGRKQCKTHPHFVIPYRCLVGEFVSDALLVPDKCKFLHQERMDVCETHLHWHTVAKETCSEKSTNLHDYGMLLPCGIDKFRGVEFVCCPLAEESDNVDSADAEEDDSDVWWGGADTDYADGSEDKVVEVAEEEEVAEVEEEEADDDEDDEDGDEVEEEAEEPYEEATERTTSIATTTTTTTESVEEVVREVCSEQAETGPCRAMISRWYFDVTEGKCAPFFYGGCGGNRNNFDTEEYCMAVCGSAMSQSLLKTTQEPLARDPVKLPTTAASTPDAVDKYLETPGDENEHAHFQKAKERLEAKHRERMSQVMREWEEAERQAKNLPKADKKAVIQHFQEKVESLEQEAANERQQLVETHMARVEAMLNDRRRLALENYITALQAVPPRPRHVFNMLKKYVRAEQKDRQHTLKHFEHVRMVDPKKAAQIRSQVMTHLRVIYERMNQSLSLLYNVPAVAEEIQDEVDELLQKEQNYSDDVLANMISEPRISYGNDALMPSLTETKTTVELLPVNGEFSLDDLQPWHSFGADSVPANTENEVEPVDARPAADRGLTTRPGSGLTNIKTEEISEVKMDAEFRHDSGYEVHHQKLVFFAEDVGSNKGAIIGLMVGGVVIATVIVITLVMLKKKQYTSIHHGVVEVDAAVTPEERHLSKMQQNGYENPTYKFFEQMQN

[4] = biological target: T2, Prostaglandin G/H synthase 1 (Rattus norvegicus) (UniProt Q63921); assay: Percent inhibition against cyclooxygenase-1 at 100 uM in rat blood
T2 sequence (whole entry): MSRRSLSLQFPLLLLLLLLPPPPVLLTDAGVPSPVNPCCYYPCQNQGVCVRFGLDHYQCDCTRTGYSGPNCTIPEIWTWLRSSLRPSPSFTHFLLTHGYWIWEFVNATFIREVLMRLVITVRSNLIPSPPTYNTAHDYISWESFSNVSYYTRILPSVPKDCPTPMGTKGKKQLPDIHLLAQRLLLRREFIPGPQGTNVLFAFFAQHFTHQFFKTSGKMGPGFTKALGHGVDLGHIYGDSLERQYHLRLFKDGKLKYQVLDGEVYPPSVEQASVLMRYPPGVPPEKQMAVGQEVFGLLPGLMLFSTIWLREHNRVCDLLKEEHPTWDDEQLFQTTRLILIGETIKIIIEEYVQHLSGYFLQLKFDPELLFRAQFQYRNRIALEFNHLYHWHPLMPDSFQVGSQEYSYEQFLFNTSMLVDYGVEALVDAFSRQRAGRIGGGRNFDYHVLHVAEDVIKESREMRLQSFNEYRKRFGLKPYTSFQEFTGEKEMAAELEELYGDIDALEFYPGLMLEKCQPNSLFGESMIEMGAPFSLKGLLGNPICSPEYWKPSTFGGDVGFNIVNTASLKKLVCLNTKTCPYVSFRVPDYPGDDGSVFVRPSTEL
Procedure, shortened: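 Fresh rat whole blood preincubated 1 h at 37 °C with compound (100 μM) or DMSO (0.3% final). Stimulated 30 min with A23187 calcium ionophore; plasma thromboxane B2 measured by radioimmunoassay.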

Cytochrome P450 2C9 = Cytochrome P450 2C9 (Homo sapiens, UniProt P11712); assay: Interaction with human cytochrome P450 isoform 2C9 expressed in baculovirus-insect cells; Activation was observed due to interference in assay; type: ADME
Procedure, shortened: (§2)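 Microsomes from baculovirus-insect cells expressing human CYP1A2, 2C9, 2C19, 2D6 or 3A4. Compound serially diluted with an NADPH-regenerating mix (16.3 μM NADP+, 0.83 mM glucose-6-phosphate, 0.83 mM MgCl2, 0.4 U/mL G6PDH). Pre-warmed 10 min at 37 °C, then isoform-specific substrate added in 0.35 M potassium phosphate pH 7.4. Fluorometric read-out; IC50 by nonlinear regression.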

[5] = biological target: T1, Amyloid-beta precursor protein; conditions: at 100 µM
Target sequence in this assay (P05067 whole entry): as the sequence (P05067 whole entry) above

[6] = Area under curve after administration to rats at a dose of 7.6 mg/kg orally; type: ADME, organism-based; parameters: dose 7.6 mg/kg, route oral; conditions: rat, in vivo, po
[7] = Area under curve after administration to rats at adose of 1.5 mg/kg intravenously; type: ADME, organism-based; parameters: dose 1.5 mg/kg, route intravenous; conditions: rat, in vivo, iv
[8] = Maximum time corresponding to maximum concentration after administration to rats at a dose of 7.6 mg/kg orally; type: ADME, organism-based; parameters: dose 7.6 mg/kg, route oral; conditions: rat, in vivo, po
[9] = Maximum time corresponding to maximum concentration after administration to rats at a dose of 1.5 mg/kg intravenously; type: ADME, organism-based; parameters: dose 1.5 mg/kg, route intravenous; conditions: rat, in vivo, iv
[10] = Absolute oral bioavailability after administration to rats at a dose of 7.6 mg/kg orally; type: ADME, organism-based; conditions: rat, in vivo
[11] = Maximal concentration in rats after 1.5 mg/kg intravenous dose; type: ADME, organism-based; parameters: dose 1.5 mg/kg, route intravenous; conditions: rat, in vivo
[12] = biological target: T3, Prostaglandin G/H synthase 1 (Rattus norvegicus, UniProt Q63921); assay: Concentration required to inhibit cyclooxygenase-1 in rat blood
T3 sequence (Q63921 whole entry): T2 sequence (whole entry)
Procedure, shortened: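 Fresh rat whole blood was preincubated 1 h at 37 °C with compound (100 μM or a concentration series; DMSO 0.3% final). It was then stimulated 30 min with the Ca²⁺ ionophore A23187. Thromboxane B2 in the plasma was measured by radioimmunoassay.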

[13] = Total body clearance after administration to rats at a dose of 1.5 mg/kg intravenously; type: ADME, organism-based; parameters: dose 1.5 mg/kg, route intravenous; conditions: rat, in vivo, iv
[14] = Elimination phase half-life after administration to rats at a dose of 7.6 mg/kg orally; type: ADME, organism-based; parameters: dose 7.6 mg/kg, route oral; conditions: rat, in vivo, po
[15] = Elimination phase half-life after administration to rats at a dose of 1.5 mg/kg intravenously; type: ADME, organism-based; parameters: dose 1.5 mg/kg, route intravenous; conditions: rat, in vivo, iv
Cytochrome P450 2C19 [16] = biological target: T4, Cytochrome P450 2C19 (Homo sapiens, UniProt P33261); assay: Compound was tested for interaction with baculovirus-insect cells expressing human cytochrome P450; No interactions at 100 uM; type: ADME
[17] = Maximal concentration in rats after 7.6 mg/kg oral dose; type: ADME, organism-based; parameters: dose 7.6 mg/kg, route oral; conditions: rat, in vivo
[18] = In vivo steady state metabolic clearance of the compound; conditions: rat
Cytochrome P450 3A4 [19] = biological target: T5, Cytochrome P450 3A4 (Homo sapiens, UniProt P08684); assay: (§3) Interaction with human cytochrome P450 isoform 3A4 expressed in baculovirus-insect cells; type: ADME
Procedure, shortened: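 Supersome microsomes from baculovirus-insect cells expressing human CYP1A2, 2C9, 2C19, 2D6 or 3A4 were used with isoform-specific fluorogenic substrates. Compounds were serially diluted with an NADP⁺/glucose-6-phosphate regenerating system in 0.35 M potassium phosphate, pH 7.4. Plates were prewarmed 10 min at 37 °C, reactions stopped with acetonitrile/Tris, and fluorescence read. IC50 was obtained by nonlinear regression.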

Cytochrome P450 2C19 [20] = biological target: T4, Cytochrome P450 2C19; assay: Interaction with human cytochrome P450 isoform 2C19 expressed in baculovirus-insect cells; type: ADME; procedure, shortened: as §2
[21] = Concentration ratio in cerebrospinal fluid and plasma; below lower limit of quantitation; conditions: rat
CYP1A2 = biological target: T6, CYP1A2 (Homo sapiens, UniProt P05177); assay: Interaction with human cytochrome P450 isoform 1A2 expressed in baculovirus-insect cells at 100 uM; type: ADME; procedure, shortened: as §2
T6 sequence (P05177 whole entry): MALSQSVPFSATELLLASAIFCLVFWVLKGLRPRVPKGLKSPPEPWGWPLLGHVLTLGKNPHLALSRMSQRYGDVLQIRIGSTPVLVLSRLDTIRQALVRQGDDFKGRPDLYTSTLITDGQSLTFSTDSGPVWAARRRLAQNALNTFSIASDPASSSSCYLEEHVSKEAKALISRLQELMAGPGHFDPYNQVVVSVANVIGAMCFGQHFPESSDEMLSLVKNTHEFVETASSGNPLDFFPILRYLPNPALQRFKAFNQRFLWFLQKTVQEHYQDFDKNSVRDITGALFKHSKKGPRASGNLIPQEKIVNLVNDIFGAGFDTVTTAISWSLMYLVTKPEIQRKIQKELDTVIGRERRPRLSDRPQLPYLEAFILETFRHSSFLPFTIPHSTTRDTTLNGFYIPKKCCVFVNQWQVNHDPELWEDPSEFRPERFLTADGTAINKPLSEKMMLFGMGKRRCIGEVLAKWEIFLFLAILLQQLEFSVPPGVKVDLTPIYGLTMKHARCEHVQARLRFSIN

CYP2D6 = CYP2D6 (Homo sapiens, UniProt P10635); assay: Interaction with human cytochrome P450 isoform 2D6 expressed in baculovirus-insect cells at 100 uM; type: ADME; procedure, shortened: as §2
CYP2C9 = CYP2C9 (Homo sapiens, UniProt P11712); assay: Interaction with human cytochrome P450 isoform 2C9 expressed in baculovirus-insect cells at 100 uM; type: ADME; procedure, shortened: as §2
CYP3A4 = CYP3A4 (Homo sapiens, UniProt P08684); assay: Interaction with human cytochrome P450 isoform 3A4 expressed in baculovirus-insect cells at 100 uM; type: ADME; procedure, shortened: as §2
CYP2C19 = CYP2C19 (Homo sapiens, UniProt P33261); assay: Interaction with human cytochrome P450 isoform 2C19 expressed in baculovirus-insect cells at 100 uM; type: ADME; procedure, shortened: as §2
[22] = Concentration ratio in cerebrospinal fluid and plasma; conditions: rat
[23] = biological target: T1, Amyloid-beta precursor protein; assay: Concentration required to inhibit A beta 40 peptide 100 uM
Target sequence in this assay (P05067 whole entry): as the sequence (P05067 whole entry) above

Cytochrome P450 1A2 = biological target: T7, Cytochrome P450 1A2 (Homo sapiens, UniProt P05177); assay: Interaction with human cytochrome P450 isoform 1A2 expressed in baculovirus-insect cells; type: ADME; procedure, shortened: as §2
T7 sequence (P05177 whole entry): T6 sequence (P05177 whole entry)

Cytochrome P450 3A4 [24] = biological target: T5, Cytochrome P450 3A4; assay: as §3; type: ADME; procedure, shortened: as §2; remark: listed apart in the source
[25] = Concentration ratio in cerebrospinal fluid and plasma; LLOQ = lower limit of quantitation; conditions: rat

T5 sequence (P08684 whole entry, canonical isoform): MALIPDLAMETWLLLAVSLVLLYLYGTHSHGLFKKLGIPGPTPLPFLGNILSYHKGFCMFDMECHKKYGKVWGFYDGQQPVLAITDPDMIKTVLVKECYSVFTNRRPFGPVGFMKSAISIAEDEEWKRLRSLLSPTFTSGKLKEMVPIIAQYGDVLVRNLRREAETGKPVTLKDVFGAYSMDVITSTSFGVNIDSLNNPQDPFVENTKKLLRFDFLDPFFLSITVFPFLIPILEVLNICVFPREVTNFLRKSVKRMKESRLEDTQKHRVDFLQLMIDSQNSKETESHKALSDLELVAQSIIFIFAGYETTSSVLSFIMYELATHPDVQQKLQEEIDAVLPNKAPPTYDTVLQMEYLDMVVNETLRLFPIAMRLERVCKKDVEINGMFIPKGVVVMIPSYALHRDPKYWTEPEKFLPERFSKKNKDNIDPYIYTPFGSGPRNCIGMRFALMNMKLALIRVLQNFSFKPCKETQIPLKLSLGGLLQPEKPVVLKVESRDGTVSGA
T4 sequence (P33261 whole entry): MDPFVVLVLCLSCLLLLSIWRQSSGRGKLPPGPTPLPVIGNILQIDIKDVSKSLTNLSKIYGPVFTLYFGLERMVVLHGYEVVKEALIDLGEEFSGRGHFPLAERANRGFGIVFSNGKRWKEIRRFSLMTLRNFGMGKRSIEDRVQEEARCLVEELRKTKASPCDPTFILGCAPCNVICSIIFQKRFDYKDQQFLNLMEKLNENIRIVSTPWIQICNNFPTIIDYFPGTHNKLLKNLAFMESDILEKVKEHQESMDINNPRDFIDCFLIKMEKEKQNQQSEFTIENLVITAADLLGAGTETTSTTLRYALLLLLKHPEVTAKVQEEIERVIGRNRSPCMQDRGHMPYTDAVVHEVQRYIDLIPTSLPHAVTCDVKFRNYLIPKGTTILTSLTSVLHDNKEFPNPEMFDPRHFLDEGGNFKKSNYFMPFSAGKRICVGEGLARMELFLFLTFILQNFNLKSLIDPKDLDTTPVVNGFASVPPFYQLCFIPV
Sequence of CYP3A4 (P08684 whole entry, canonical isoform): as the sequence (P08684 whole entry, canonical isoform) above
Sequence of Cytochrome P450 2C9 (P11712 whole entry, canonical isoform): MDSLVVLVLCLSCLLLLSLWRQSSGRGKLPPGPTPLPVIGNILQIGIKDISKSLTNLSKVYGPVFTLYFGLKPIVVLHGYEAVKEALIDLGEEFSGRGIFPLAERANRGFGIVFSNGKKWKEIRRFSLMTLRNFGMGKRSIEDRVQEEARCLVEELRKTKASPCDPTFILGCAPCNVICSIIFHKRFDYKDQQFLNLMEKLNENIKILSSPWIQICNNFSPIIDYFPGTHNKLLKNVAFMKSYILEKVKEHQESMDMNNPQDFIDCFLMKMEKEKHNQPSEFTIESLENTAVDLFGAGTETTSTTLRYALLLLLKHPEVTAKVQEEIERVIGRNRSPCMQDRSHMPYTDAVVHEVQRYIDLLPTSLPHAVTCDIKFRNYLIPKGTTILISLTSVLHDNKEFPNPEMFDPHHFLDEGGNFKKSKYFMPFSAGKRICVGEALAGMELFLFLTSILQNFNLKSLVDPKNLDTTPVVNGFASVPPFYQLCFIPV
Sequence of CYP2C9 (P11712 whole entry, canonical isoform): as above
Sequence of CYP2C19 (P33261 whole entry, canonical isoform): as the sequence (P33261 whole entry) above
Sequence of CYP2D6 (P10635 whole entry, canonical isoform): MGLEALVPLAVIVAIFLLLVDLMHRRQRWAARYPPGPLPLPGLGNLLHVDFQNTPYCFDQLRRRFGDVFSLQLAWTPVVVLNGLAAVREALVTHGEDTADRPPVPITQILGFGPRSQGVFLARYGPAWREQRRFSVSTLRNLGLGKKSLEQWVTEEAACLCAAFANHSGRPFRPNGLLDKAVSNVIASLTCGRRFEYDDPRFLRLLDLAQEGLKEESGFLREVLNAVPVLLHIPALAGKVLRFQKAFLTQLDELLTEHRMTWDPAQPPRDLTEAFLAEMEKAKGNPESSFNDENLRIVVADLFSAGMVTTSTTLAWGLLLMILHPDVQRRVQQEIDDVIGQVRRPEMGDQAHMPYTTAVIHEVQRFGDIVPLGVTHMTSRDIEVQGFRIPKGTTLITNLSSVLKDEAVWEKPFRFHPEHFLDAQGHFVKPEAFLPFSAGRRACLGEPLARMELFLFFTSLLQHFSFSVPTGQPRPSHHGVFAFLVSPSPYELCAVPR

## CC(C(=O)O)c1ccc(-c2cc(Cl)cc(Cl)c2)c(F)c1 (stereo not drawn)
[1]
  IC50: 77 µM
[2]
  Papp: > 5 ×10⁻⁶ cm/s
[3]
  IC50: 94 µM
[4]
  inhibition: 65%
Cytochrome P450 2C9
  Activation: > 50%
[5]
  inhibition: 75%

## CC(C(=O)O)c1ccc(-c2ccccc2)c(F)c1 (stereo not drawn) [FLURBIPROFEN]
[6]
  AUC: 311 µg/h/mL
[7]
  AUC: 78 µg/h/mL
[1]
  IC50: 305 µM
[8]
  Tmax: 0.5 h
[9]
  Tmax: 0.3 h
[10]
  bioavailability: 78.3%
[11]
  Cmax: 9100 ng/mL
[2]
  Papp: > 5 ×10⁻⁶ cm/s
[12]
  IC50: 0.17 µM
[13]
  Clearance: 0.318 mL/min/kg
[14]
  half-life: 4.9 h
[15]
  half-life: 5.1 h
Cytochrome P450 2C19 [16]
  Inhibition: No interactions
[17]
  Cmax: 49100 ng/mL
[5]
  inhibition: 30%
[18]
  Clearance: 13.9 mL/h

## O=C(O)C1(c2ccc(-c3ccc(-c4ccc(O)cc4)c(F)c3)c(F)c2)CC1
Cytochrome P450 3A4 [19]
  IC50: 58 µM
Cytochrome P450 2C19 [20]
  IC50: 74 µM
[1]
  IC50: 33.6 µM
[2]
  Papp: > 5 ×10⁻⁶ cm/s
[3]
  IC50: 111 µM
[4]
  inhibition: < 1%
[5]
  inhibition: 80%
[18]
  Clearance: 109 mL/h
[21]
  Ratio: Below LLOQ

## CC(C(=O)NS(C)(=O)=O)c1ccc(-c2ccc(C(F)(F)F)cc2)c(F)c1 (stereo not drawn)
CYP1A2
  inhibition at 100 µM: > 50%
CYP2D6
  inhibition at 100 µM: > 50%
CYP2C9
  inhibition at 100 µM: > 50%
CYP3A4
  inhibition at 100 µM: > 50%
CYP2C19
  inhibition at 100 µM: > 50%
[5]
  inhibition: 34%
[22]
  Ratio: 1.7%
[18]
  Clearance: 3.1 mL/h

## CC(C(=O)O)c1ccc(-c2ccc(OC3CCCCC3)cc2)c(F)c1 (stereo not drawn)
[1]
  IC50: 41 µM
[2]
  Papp: > 5 ×10⁻⁶ cm/s
[23]
  inhibition: 25%
[4]
  inhibition: 20%
Cytochrome P450 1A2
  Inhibition: > 50%
Cytochrome P450 3A4 [24]
  Inhibition: > 50%
[5]
  inhibition: 76%
[18]
  Clearance: 148 mL/h
[25]
  Ratio: Below LLOQ
